Assays:
HEK293 = assay: Antiproliferative activity against HEK293 cells assessed as reduction of cell growth after 72 hrs by MTT method; format: cell-based; settings: Homo sapiens, HEK293, 72 h
Outline: (§1)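 Cells (3.4 × 10^4) seeded in 96-well plates, left to adhere 2 h at 37 °C in 5% CO2. Medium replaced with fresh medium, then 1:4 serial dilutions of compound added. Incubation 72 h. MTT (5 mg/mL stock) added for 3 h. Crystals dissolved in 50% DMF/20% SDS, pH 4.5, and OD read at 620 nm. % dead cells = 100 − (OD treated/OD control)×100. IC50 taken versus control.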

J774 = assay: Antiproliferative activity against mouse J774 cells assessed as reduction of cell growth after 72 hrs by MTT method; format: cell-based; settings: J774, 72 h; outline: as §1
WEHI-164 = assay: Antiproliferative activity against mouse WEHI164 cells assessed as reduction of cell growth after 72 hrs by MTT method; format: functional, cell-based; settings: WEHI-164, 72 h; outline: as §1

| Structure (SMILES) | IC50 (HEK293) [nM] | IC50 (J774) [nM] | IC50 (WEHI-164) [nM] |
| --- | --- | --- | --- |
| C[C@@H]1O[C@@H](O[C@H]2[C@H](O)[C@@H](O)[C@H](OC[C@H]3O[C@@H](OC(=O)[C@]45CCC(C)(C)C[C@H]4C4=CC[C@@H]6[C@@]7(C)CC[C@H](O[C@@H]8OC[C@H](O)[C@H](O)[C@H]8O[C@@H]8O[C@@H](C)[C@H](O)[C@@H](O[C@@H]9O[C@H](CO)[C@@H](O)[C@H](O)[C@H]9O)[C@H]8O)C(C)(C)[C@@H]7CC[C@@]6(C)[C@]4(C)C[C@H]5O)[C@H](O)[C@@H](O)[C@@H]3O)O[C@@H]2CO)[C@H](O)[C@H](O)[C@H]1O | 150 | 110 | 240 |
| C[C@@H]1O[C@@H](O[C@H]2[C@H](O)[C@@H](O[C@@H]3O[C@H](CO)[C@@H](O)[C@H](O)[C@H]3O)[C@H](OC[C@H]3O[C@@H](OC(=O)[C@]45CCC(C)(C)C[C@H]4C4=CC[C@@H]6[C@@]7(C)CC[C@H](O[C@@H]8OC[C@H](O)[C@H](O)[C@H]8O[C@@H]8O[C@@H](C)[C@H](O)[C@@H](O[C@@H]9O[C@H](CO)[C@@H](O)[C@H](O)[C@H]9O)[C@H]8O)[C@@](C)(CO)[C@@H]7CC[C@@]6(C)[C@]4(C)CC5)[C@H](O)[C@@H](O)[C@@H]3O)O[C@@H]2C)[C@H](O)[C@H](O)[C@H]1O | 320 | 100 | 260 |
| C[C@@H]1O[C@@H](O[C@H]2[C@H](O[C@H]3CC[C@@]4(C)[C@@H](CC[C@]5(C)[C@@H]4CC=C4[C@@H]6CC(C)(C)CC[C@]6(C(=O)O)CC[C@]45C)[C@]3(C)CO)OC[C@H](O)[C@@H]2O)[C@H](O)[C@H](O[C@@H]2O[C@H](CO)[C@@H](O)[C@H](O)[C@H]2O)[C@H]1O |  | 70 |  |
| C[C@@H]1O[C@@H](O[C@H]2[C@H](O[C@H]3CC[C@]4(C)[C@H]5CC=C6[C@@H]7CC(C)(C)CC[C@]7(C(=O)O)[C@H](O)C[C@@]6(C)[C@]5(C)CC[C@H]4C3(C)C)OC[C@H](O)[C@@H]2O)[C@H](O)[C@H](O[C@@H]2O[C@H](CO)[C@@H](O)[C@H](O)[C@H]2O)[C@H]1O |  | 190 |  |
| C[C@@H]1O[C@@H](O[C@H]2[C@H](O)[C@@H](O)[C@H](OC[C@H]3O[C@@H](OC(=O)[C@]45CCC(C)(C)C[C@H]4C4=CC[C@@H]6[C@@]7(C)CC[C@H](O[C@@H]8OC[C@H](O)[C@H](O)[C@H]8O[C@@H]8O[C@H](C)[C@@H](O)[C@H](O)[C@H]8O)C(C)(C)[C@@H]7CC[C@@]6(C)[C@]4(C)CC5)[C@H](O)[C@@H](O)[C@@H]3O)O[C@@H]2CO)[C@H](O)[C@H](O)[C@H]1O | 200 | 100 |  |
| C[C@@H]1O[C@@H](O[C@H]2[C@H](O)[C@@H](O)[C@H](OC[C@H]3O[C@@H](OC(=O)[C@]45CCC(C)(C)C[C@H]4C4=CC[C@@H]6[C@@]7(C)CC[C@H](O[C@@H]8OC[C@H](O)[C@H](O)[C@H]8O[C@@H]8O[C@@H](C)[C@H](O)[C@@H](O[C@@H]9O[C@H](CO)[C@@H](O)[C@H](O)[C@H]9O)[C@H]8O)C(C)(C)[C@@H]7CC[C@@]6(C)[C@]4(C)CC5)[C@H](O)[C@@H](O)[C@@H]3O)O[C@@H]2CO)[C@H](O)[C@H](O)[C@H]1O | 520 |  | 1800 |
| C[C@@H]1O[C@@H](O[C@H]2[C@H](O[C@H]3CC[C@]4(C)[C@H]5CC=C6[C@@H]7CC(C)(C)CC[C@]7(C(=O)O[C@@H]7O[C@H](CO[C@@H]8O[C@H](CO)[C@@H](O[C@@H]9O[C@@H](C)[C@H](O)[C@@H](O[C@@H]%10O[C@H](CO)[C@@H](O)[C@H](O)[C@H]%10O)[C@H]9O)[C@H](O)[C@H]8O)[C@@H](O)[C@H](O)[C@H]7O)CC[C@@]6(C)[C@]5(C)CC[C@H]4C3(C)C)OC[C@H](O)[C@@H]2O)[C@H](O)[C@H](O[C@@H]2O[C@H](CO)[C@@H](O)[C@H](O)[C@H]2O)[C@H]1O | 170 | 180 |  |
| C[C@@H]1O[C@@H](O[C@H]2[C@H](O)[C@@H](O)[C@H](OC[C@H]3O[C@@H](OC(=O)[C@]45CCC(C)(C)C[C@H]4C4=CC[C@@H]6[C@@]7(C)CC[C@H](O[C@@H]8OC[C@H](O)[C@H](O)[C@H]8O[C@@H]8O[C@H](C)[C@@H](O)[C@H](O)[C@H]8O)[C@@](C)(CO)[C@@H]7CC[C@@]6(C)[C@]4(C)CC5)[C@H](O)[C@@H](O)[C@@H]3O)O[C@@H]2CO)[C@H](O)[C@H](O)[C@H]1O |  | 460 | 1900 |
| C[C@@H]1O[C@@H](O[C@H]2[C@H](O[C@H]3CC[C@]4(C)[C@H]5CC=C6[C@@H]7CC(C)(C)CC[C@]7(C(=O)O[C@@H]7O[C@H](CO[C@@H]8O[C@H](CO)[C@@H](O[C@@H]9O[C@@H](C)[C@H](O)[C@@H](O)[C@H]9O)[C@H](O)[C@H]8O)[C@@H](O)[C@H](O)[C@H]7O)CC[C@@]6(C)[C@]5(C)CC[C@H]4C3(C)C)OC[C@H](O)[C@@H]2O)[C@H](O)[C@H](O)[C@H]1O [HEDERASAPONIN B] |  | 60 | 600 |
| Sc1ncnc2nc[nH]c12 [MERCAPTOPURINE ANHYDROUS] |  | 3 | 17 |

— ChEMBL document CHEMBL1155685, “Antiproliferative triterpene saponins from Trevesia palmata” (J Nat Prod, 2000)
